Published values of several laboratories.
Lines come from different studies, so protocols differ.
Target: Protein kinase C delta type (PRKCD, Homo sapiens, UniProt Q05655)

| Compound | assay | conditions | measurement | result |
| --- | --- | --- | --- | --- |
| N#Cc1ccc(Nc2ccc3[nH]c(=O)[nH]c3c2)c(Cl)c1 | cell-free assay, competition with immobilised ligand | 1 µM | remaining binding | 100% |
| Cc1ccc(NC(=O)c2ccc(C)c(C(F)(F)F)c2)cc1C#Cc1nn(C2CCC(O)CC2)c2ncnc(N)c12 (stereo not drawn) | cell-free assay | 10 µM | remaining signal | 96% |
| COc1cc2ncnc(Nc3ccc(Oc4ccccc4)c(C)c3C)c2cc1OC | enzyme activity, inhibitor | 1 µM | inhibition | 23% |
| Cc1sc(C(=O)NC2COC2)cc1-n1cc(NC(=O)Nc2c(F)cccc2Cl)cn1 | enzyme activity, inhibitor | 10 µM | remaining activity | 98% |
| CC(C)(C)c1nc(-c2cccc(NS(=O)(=O)c3c(F)cccc3F)c2F)c(-c2ccnc(N)n2)s1 | enzyme activity, inhibitor, radiometric | 1 µM | remaining activity | 119% |
| CNC(=O)c1cc(Oc2ccc(NC(=O)Nc3ccc(Cl)c(C(F)(F)F)c3)cc2)ccn1 | enzyme activity, inhibitor | 10 µM | inhibition | -6% |
| O=C(O)[C@H]1[C@H](Cn2nnc3ccccc3c2=O)CC[C@@H]1C(=O)c1ccc(OCCC2CCOCC2)cc1 | cell-free assay, competition with immobilised ligand | 1 µM | remaining binding | 100% |
| Cn1c2ccccc2c2c3c(c4c5ccccc5n(CCC#N)c4c21)CNC3=O | cell-free assay | 0.5 µM | remaining signal | 41.9% |
| Cc1cnc(NC2CCOCC2)nc1-n1cnc(C(=O)NC(CN)c2cc(F)cc(Cl)c2)c1 (stereo not drawn) | enzyme activity, inhibitor, radiometric | 1 µM | remaining activity | 59% |
| c1ccc(N2CCN(Cc3nc4ccccc4[nH]3)CC2)nc1 | cell-free assay, competition with immobilised ligand | 1 µM | remaining binding | 100% |
| CN1CC(Oc2cnc(C#N)cc2-c2ccn3nc(NC(=O)C4CC4)cc3c2)C1 | enzyme activity, inhibitor | 1 µM | inhibition | 3% |
| N#CCCc1ccc2c(c1)-c1[nH]c3ccc([N+](=O)[O-])cc3c1CC(=O)N2 | cell-free assay | 0.5 µM | remaining signal | 74.9% |
| Nc1c(C(=O)NCc2ccc(C(=O)NCCCC3CCCCC3)cc2)cnn1-c1ccccc1 | cell-free assay, competition with immobilised ligand | 0.1 µM | remaining binding | 88% |
| Oc1cccc(-c2nc(N3CCOCC3)c3oc4ncccc4c3n2)c1 | cell-free assay | 0.5 µM | remaining signal | 96% |
| CCC(=O)N[C@H]1CC[C@@H](C(=O)N(C)c2ccc(-c3nc4ccccc4o3)cc2)C1 | cell-free assay, competition with immobilised ligand | 1 µM | remaining binding | 100% |
| Cn1cnc(Br)c1C1=CN(c2ncnc3[nH]cnc23)CCS1 | enzyme activity, inhibitor, radiometric | 2 µM | inhibition | 93.4% |
| CNCc1ccccc1-c1csc([C@@H](C)Nc2nc(C)nc3cc(OC)c(OC)cc23)c1 | cell-free assay, competition with immobilised ligand | 1 µM | remaining binding | 98% |
| Cc1ccc(C(=O)Nc2ccc(CN3CCN(C)CC3)c(C(F)(F)F)c2)cc1C#Cc1cnc2cccnn12 | enzyme activity | 23.5 nM | remaining activity | 64% |
| C[C@@H](N)[C@H]1CC[C@H](C(=O)Nc2ccncc2)CC1 | enzyme activity, inhibitor, TR-FRET | 10 µM | inhibition | 82.5% |
| Cc1ccc(C(=O)NCc2ccsc2)cc1C#Cc1cn(C(C)C)c2ncnc(N)c12 | enzyme activity, inhibitor | 1 µM | activity vs control | 90% |
| COCCOc1nc(-c2ccc(Cl)nc2)nc2c1CN(C(=O)c1ncn3ccccc13)CC2 | cell-free assay, competition with immobilised ligand | 0.1 µM | remaining binding | 100% |
| Cn1cncc1C1=CN(c2ncnc3[nH]cnc23)CCS1 | enzyme activity, inhibitor, radiometric | 50 nM | inhibition | 12.6% |
| CC/C(=N\NC(=O)NCc1cccc(O)c1)c1ccc(O)c(C)c1O | enzyme activity, inhibitor | 0.1 µM | inhibition | 24.6% |
| CCCOc1ccc(OC)c(F)c1C(=O)c1ccc(C(=O)N[C@@H]2CNC[C@H]2NC(=O)c2ccc3[nH]ncc3c2)cc1 | enzyme activity, inhibitor | 50 nM | remaining activity | 103% |
